The results in this text go back to article PMC9771833 (International Journal for Parasitology: Drugs and Drug …, 2022).

Data set [1] concerns Plasmodium berghei NAT (atovaquone-resistant strain). The experiment in a line: 4-day suppression test in P. berghei NAT-infected ICR mice. The class given is in vivo. In short, it runs like this:
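Female 7-week-old ICR-1 mice (6/group) infected i.p. with 10^7 P. berghei NAT-infected erythrocytes. Dosing began 1 dpi: test compound at 10, 20 or 30 mg/kg, once daily for 4 days. Controls were DHA 10, atovaquone 4 and chloroquine 10 mg/kg, given i.v. once daily for 4 days. Parasitemia was measured daily by FACS of tail blood. Weight and survival were recorded daily to 15 dpi.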

The nature of data set [2]: In vitro cytotoxicity in Vero cells. It is filed as cell-based, African green monkey (Chlorocebus sp.). The note with it: African green monkey, Vero cells (kidney epithelial cells), CC50, Vero cell, mean ± SD. In short, it runs like this:
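Vero cells were pre-seeded 12 h, then exposed to serially diluted test compound or control drugs for 48 h. Viability was read with CellTiter 96 AQueous One reagent at 490 nm absorbance. CC50 was calculated from the concentration–response data.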

Data set [3] has as its system Plasmodium berghei NAT (atovaquone-resistant strain). The experiment in a line: Hematological analysis of P. berghei NAT-infected mice. It is filed as in vivo. In short, it runs like this:
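Same P. berghei NAT-infected ICR-1 mouse model: 10^7 infected erythrocytes given i.p., test compound or control drug once daily for 4 days from 1 dpi. Blood was taken at 3, 6, 9 and 12 dpi and run on an automated blood cell counter for WBC, RBC, haemoglobin and hematocrit.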

The test system of data set [4] is eIF2α phosphorylation (ER stress response). Kind of data set: Western blotting of phosphorylated eIF2α in trophozoite lysates. It is filed as cell-based, Plasmodium falciparum. Conditions: trophozoites treated 90 min, Western blot. In outline: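 P. falciparum trophozoite cultures (5% hematocrit, 5% parasitemia) were plated 10–12 h, then drug-treated at 37 °C. Parasites were freed with 0.15% saponin, lysed in RIPA, run on 10% Bis-Tris SDS-PAGE and transferred to PVDF. Blots were blocked in 5% BSA and probed overnight at 4 °C with anti-phospho-eIF2α (1:1000), anti-eIF2α (1:3000) and anti-PfEF1α (5 μg/mL) as loading control. Detection used HRP secondaries and ECL.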
On the technique in general: Immunoblotting shows a protein as a band on a membrane.

A further data set has as its system P. f K1 (CQ Resistant). The class given is cell-based, Plasmodium falciparum. Conditions: relative to SKM13.
Data set [5] relates to Plasmodium falciparum 3D7. The class given is cell-based. Conditions: 3D7 (CQ Sensitive); relative to SKM13.

Regarding `CCN(CC)CCCC(C)Nc1ccnc2cc(Cl)ccc12` (centres unmarked) [Chloroquine], in data set [1] (10 mg/kg), the body weight result is reported as “maintained normal mouse body weight”. In addition, the “parasite density (parasitemia)” value in data set [1] (10 mg/kg i.v., all observation period, p < 0.001) was “significantly reduced”. Also, the CC50 (usually the concentration that lowers cell viability or growth by half) at 48 h in data set [2] was found to be 120 ± 16.4 µM. Moreover, the “WBC counts, HCT and Hgb” value in data set [3] (10 mg/kg, infected mice, 3-12 dpi) is “did not affect”. Besides, the “phosphorylation of eIF2α” value in data set [4] is on record as “did not increase phosphorylation of eIF2α”. Moreover, the figures for the “Relative SI” value (in the data set on P. f K1 (CQ Resistant); in data set [5]) were 7.81 and 20.93, respectively.

`O=C1C(O)=C([C@H]2CC[C@H](c3ccc(Cl)cc3)CC2)C(=O)c2ccccc21` [Atovaquone]: the body weight result in data set [1] (4 mg/kg) was “decreased”. The parasitemia density entry in data set [1] (4 mg/kg i.v.) is given as “did not suppress parasitemia density”. Also, in data set [1] (4 mg/kg i.v. once a day for four days, 15 dpi, ICR mice n = 6), the survival rate worked out at 33%. For the same compound, in data set [3] (4 mg/kg, compared with infected untreated mice (WBC increased at 9 to 12 dpi)), the WBC counts entry is on record as “same pattern of haematological result”.

`C[C@H]1[C@@H](O)O[C@@H]2O[C@@]3(C)CC[C@H]4[C@H](C)CC[C@@H]1[C@@]24OO3` [DHA, Dihydroartemisinin] had a CC50 at 48 h in data set [2] of 31.3 ± 8.94 µM. The “Relative SI” value with P. f K1 (CQ Resistant) is given as 3.97; in data set [5], 4.84.
